In ChEMBL document CHEMBL4480426, “Novel multi-target directed ligands based on annelated xanthine scaffold with aromatic substituents acting on adenosine receptor and monoamine oxidase B. Synthesis, in vitro and in silico studies” (Bioorg Med Chem, 2019):

Columns and labels:
[1] = target: T1, Adenosine receptor A3 (Homo sapiens, UniProt P0DMS8); assay: Displacement of [3H]PSB11 from recombinant human adenosine A3 receptor expressed in CHO cells; assay type: cell-based
T1 sequence (P0DMS8 whole entry): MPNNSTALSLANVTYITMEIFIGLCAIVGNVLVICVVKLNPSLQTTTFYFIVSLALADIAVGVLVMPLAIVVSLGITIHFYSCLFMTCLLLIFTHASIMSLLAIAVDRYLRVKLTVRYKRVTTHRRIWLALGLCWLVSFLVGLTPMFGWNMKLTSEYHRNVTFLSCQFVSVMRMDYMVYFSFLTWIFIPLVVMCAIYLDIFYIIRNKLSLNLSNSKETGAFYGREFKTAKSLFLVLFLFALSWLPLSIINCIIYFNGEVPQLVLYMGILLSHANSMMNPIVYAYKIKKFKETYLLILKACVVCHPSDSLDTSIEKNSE

[2] = target: T2, Adenosine receptor A1 (Rattus norvegicus, UniProt P25099); assay: Displacement of [3H]CCPA from adenosine A1 receptor in rat brain cortical membranes; assay type: cell membranes
T2 sequence (P25099 whole entry): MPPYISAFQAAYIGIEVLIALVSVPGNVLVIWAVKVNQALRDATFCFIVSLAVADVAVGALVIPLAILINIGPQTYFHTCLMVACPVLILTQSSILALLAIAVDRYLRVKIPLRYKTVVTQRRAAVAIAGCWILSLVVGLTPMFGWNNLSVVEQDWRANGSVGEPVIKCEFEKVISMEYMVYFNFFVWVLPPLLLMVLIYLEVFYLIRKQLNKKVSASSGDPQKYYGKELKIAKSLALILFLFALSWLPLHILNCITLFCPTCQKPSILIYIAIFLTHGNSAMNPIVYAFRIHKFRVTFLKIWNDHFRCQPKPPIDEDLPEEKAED

[3] = target: T3, Amine oxidase [flavin-containing] B (Homo sapiens, UniProt P27338); assay: Inhibition of recombinant human MAOB expressed in baculovirus infected BTI insect cells using p-tyramine as substrate preincubated for 30 mins followed by substrate addition and measured over 45 mins by horseradish peroxidase-Amplex Red-coupled fluorometric assay
T3 sequence (P27338 whole entry): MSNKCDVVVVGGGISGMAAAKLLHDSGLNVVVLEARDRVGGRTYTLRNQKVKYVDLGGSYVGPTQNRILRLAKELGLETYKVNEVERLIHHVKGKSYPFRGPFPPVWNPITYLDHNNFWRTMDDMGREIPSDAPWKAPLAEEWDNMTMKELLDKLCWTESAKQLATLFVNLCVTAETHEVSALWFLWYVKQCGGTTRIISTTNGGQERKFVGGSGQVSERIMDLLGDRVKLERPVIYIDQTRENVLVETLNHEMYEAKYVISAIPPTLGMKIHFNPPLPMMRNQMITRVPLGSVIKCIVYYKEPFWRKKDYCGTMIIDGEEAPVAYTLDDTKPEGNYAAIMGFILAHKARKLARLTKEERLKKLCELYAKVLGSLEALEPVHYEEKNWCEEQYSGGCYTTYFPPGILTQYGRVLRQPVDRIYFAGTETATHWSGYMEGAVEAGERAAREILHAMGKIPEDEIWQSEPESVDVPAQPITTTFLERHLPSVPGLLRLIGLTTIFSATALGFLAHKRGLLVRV
Outline: (§1)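 Human recombinant MAO-A or MAO-B enzyme. Activity detected fluorometrically with the Amplex Red monoamine oxidase assay.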

[4] = target: T4, Amine oxidase [flavin-containing] A (Homo sapiens, UniProt P21397); assay: Inhibition of recombinant human MAOA expressed in baculovirus infected BTI insect cells at 1 to 100 uM using p-tyramine as substrate preincubated for 30 mins followed by substrate addition and measured over 45 mins by horseradish peroxidase-Amplex Red-coupled fluorometric assay relative to control; conditions: 0.75 h; outline: as §1
T4 sequence (P21397 whole entry): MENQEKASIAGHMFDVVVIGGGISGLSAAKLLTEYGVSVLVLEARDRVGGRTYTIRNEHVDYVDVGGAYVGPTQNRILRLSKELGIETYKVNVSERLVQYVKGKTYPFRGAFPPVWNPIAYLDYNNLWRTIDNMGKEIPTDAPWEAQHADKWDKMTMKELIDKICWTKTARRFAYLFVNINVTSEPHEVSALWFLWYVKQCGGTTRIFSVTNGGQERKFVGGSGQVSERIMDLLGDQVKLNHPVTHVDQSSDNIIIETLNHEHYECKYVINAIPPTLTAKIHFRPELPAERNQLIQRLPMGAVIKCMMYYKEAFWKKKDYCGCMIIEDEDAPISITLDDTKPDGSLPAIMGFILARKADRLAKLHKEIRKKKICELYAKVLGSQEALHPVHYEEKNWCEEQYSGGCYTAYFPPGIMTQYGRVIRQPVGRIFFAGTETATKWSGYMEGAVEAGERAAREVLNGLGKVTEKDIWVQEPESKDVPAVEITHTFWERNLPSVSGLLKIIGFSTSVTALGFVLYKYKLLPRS

[5] = target: T5, Adenosine receptor A2b (Homo sapiens, UniProt P29275); assay: Displacement of [3H]PSB603 from recombinant human adenosine A2b receptor expressed in HEK293 cells; assay type: cell-based
T5 sequence (P29275 whole entry): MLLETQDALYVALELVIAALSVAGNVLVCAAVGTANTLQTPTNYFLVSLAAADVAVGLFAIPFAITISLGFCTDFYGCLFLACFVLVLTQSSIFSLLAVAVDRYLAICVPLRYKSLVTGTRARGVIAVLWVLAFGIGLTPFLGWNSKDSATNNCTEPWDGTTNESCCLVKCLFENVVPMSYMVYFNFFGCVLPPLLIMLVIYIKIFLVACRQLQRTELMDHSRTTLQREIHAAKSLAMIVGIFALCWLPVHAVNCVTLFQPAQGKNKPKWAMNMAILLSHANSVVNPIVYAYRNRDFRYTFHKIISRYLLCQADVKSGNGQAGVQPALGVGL

[6] = target: Adenosine receptor A2a (Homo sapiens, UniProt P29274); assay: Displacement of [3H]MSX2 from recombinant human adenosine A2a receptor expressed in HEK293 cells; assay type: cell-based
[7] = target: T4, Amine oxidase [flavin-containing] A; assay: Inhibition of recombinant human MAOA expressed in baculovirus infected BTI insect cells using p-tyramine as substrate preincubated for 30 mins followed by substrate addition and measured over 45 mins by horseradish peroxidase-Amplex Red-coupled fluorometric assay; outline: as §1
[8] = target: T6, Adenosine receptor A1 (Homo sapiens, UniProt P30542); assay: Displacement of [3H]CCPA from recombinant human adenosine A1 receptor expressed in CHO cells; assay type: cell-based
T6 sequence (P30542 whole entry): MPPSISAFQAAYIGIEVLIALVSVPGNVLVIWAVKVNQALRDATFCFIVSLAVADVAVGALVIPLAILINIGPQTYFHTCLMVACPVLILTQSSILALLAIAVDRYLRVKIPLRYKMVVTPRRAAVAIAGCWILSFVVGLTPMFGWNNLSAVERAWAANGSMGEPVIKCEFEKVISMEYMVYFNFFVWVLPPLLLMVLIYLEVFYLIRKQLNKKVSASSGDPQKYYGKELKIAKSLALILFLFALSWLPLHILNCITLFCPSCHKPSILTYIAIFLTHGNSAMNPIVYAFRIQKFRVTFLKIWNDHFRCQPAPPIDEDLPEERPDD

[9] = target: T7, Adenosine receptor A2b (Homo sapiens) (UniProt P29275); assay: Displacement of [3H]PSB603 from recombinant human adenosine A2b receptor expressed in HEK293 cells at 1 uM relative to control; assay type: cell-based
T7 sequence (whole entry): T5 sequence (P29275 whole entry)
Outline: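 Purchased membranes of HEK cells expressing human A2A ([3H]MSX-2) or human A2B ([3H]PSB-603). A single high compound concentration is screened first; for potent compounds, full inhibition curves spanning 3 orders of magnitude. At least three independent experiments.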

[10] = target: T8, Adenosine receptor A3 (Homo sapiens) (UniProt P0DMS8); assay: Displacement of [3H]PSB11 from recombinant human adenosine A3 receptor expressed in CHO cells at 1 uM relative to control; assay type: cell-based
T8 sequence (whole entry): T1 sequence (P0DMS8 whole entry)
Outline: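 Purchased membranes of CHO cells expressing human A1 ([3H]CCPA) or human A3 ([3H]PSB-11). A single high compound concentration is screened first; for potent compounds, full inhibition curves spanning 3 orders of magnitude. At least three independent experiments.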

Adenosine receptor A2a, sequence (P29274 whole entry): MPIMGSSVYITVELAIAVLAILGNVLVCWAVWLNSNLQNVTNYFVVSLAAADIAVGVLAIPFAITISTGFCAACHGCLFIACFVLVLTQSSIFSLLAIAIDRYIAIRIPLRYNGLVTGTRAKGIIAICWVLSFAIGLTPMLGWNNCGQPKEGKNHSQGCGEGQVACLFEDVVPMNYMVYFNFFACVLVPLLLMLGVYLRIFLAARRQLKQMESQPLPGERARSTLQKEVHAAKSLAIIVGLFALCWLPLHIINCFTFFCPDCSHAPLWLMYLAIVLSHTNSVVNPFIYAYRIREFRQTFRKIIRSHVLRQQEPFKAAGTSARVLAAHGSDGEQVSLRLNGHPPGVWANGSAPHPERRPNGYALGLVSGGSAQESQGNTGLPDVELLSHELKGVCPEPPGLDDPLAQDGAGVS

COc1ccc(CN2CCCn3c2nc2c3c(=O)n(C)c(=O)n2C)cc1Cl
Ki [1]: > 1000 nM
Ki [2]: > 1000 nM
IC50 [3]: 407 nM
inhibition (INH) [4]: 38%
Ki [5]: > 1000 nM
Ki [6]: 8000 nM
IC50 [7]: > 100000 nM

Cn1c(=O)c2c(nc3n2CCCN3Cc2cc(Cl)ccc2Cl)n(C)c1=O
Ki [1]: > 1000 nM
Ki [2]: 3020 nM
IC50 [3]: 758 nM
Ki [5]: > 1000 nM
Ki [6]: > 1000 nM

Cn1c(=O)c2c(nc3n2CCCN3Cc2ccc(C(C)(C)C)cc2)n(C)c1=O
IC50 [3]: 1350 nM

Cn1c(=O)c2c(nc3n2CCCN3Cc2ccc(Cl)cc2F)n(C)c1=O
Ki [1]: > 1000 nM
Ki [2]: 4900 nM
IC50 [3]: 377 nM
inhibition (INH) [4]: 2%
Ki [5]: > 1000 nM
Ki [6]: 8910 nM
IC50 [7]: > 1000 nM

Cn1c(=O)c2c(nc3n2CCCN3Cc2ccc(F)cc2Cl)n(C)c1=O
Ki [1]: > 1000 nM
Ki [2]: > 1000 nM
IC50 [3]: 411 nM
Ki [5]: > 1000 nM
Ki [6]: > 1000 nM

Cn1c(=O)c2c(nc3n2CCCN3Cc2ccc(Br)cc2F)n(C)c1=O
Ki [1]: > 1000 nM
Ki [2]: 4130 nM
IC50 [3]: 426 nM
inhibition (INH) [4]: -2%
Ki [5]: > 1000 nM
Ki [6]: > 1000 nM
IC50 [7]: > 1000 nM

Cn1c(=O)c2c(nc3n2CCCN3Cc2ccc(F)c(Br)c2)n(C)c1=O
Ki [1]: > 1000 nM
Ki [2]: 4360 nM
IC50 [3]: 346 nM
inhibition (INH) [4]: 1%
Ki [5]: > 1000 nM
Ki [6]: 8270 nM
IC50 [7]: > 1000 nM

Cn1c(=O)c2c(nc3n2CCCN3Cc2cc(Br)ccc2F)n(C)c1=O
Ki [1]: > 1000 nM
Ki [2]: 486 nM
IC50 [3]: 1180 nM
Ki [5]: > 1000 nM
Ki [6]: > 1000 nM

Cc1cccc(CN2CCCn3c2nc2c3c(=O)n(C)c(=O)n2C)c1
Ki [1]: > 1000 nM
Ki [2]: 1910 nM
IC50 [3]: 313 nM
inhibition (INH) [4]: 17%
Ki [5]: > 1000 nM
Ki [6]: > 1000 nM
IC50 [7]: > 100000 nM

Cn1c(=O)c2c(nc3n2CCCCN3Cc2cccc(Br)c2)n(C)c1=O
Ki [8]: 651 nM
Ki [1]: > 1000 nM
IC50 [3]: 371 nM
inhibition [9]: 41%
inhibition (INH) [4]: 6%
Ki [5]: > 1000 nM
inhibition [10]: 26%
Ki [6]: > 1000 nM
IC50 [7]: > 1000 nM

Cn1c(=O)c2c(nc3n2CCCN3Cc2ccc(Cl)c(C(F)(F)F)c2)n(C)c1=O
Ki [1]: > 1000 nM
Ki [2]: > 1000 nM
IC50 [3]: 310 nM
inhibition (INH) [4]: 2%
Ki [5]: > 1000 nM
Ki [6]: > 1000 nM
IC50 [7]: > 1000 nM

COc1ccc(Cl)c(CN2CCCn3c2nc2c3c(=O)n(C)c(=O)n2C)c1F
Ki [2]: 927 nM
IC50 [3]: 840 nM
inhibition (INH) [4]: 16%
Ki [6]: 627 nM
IC50 [7]: > 100000 nM

Cn1c(=O)c2c(nc3n2CCCN3Cc2ccc(Cl)c(F)c2)n(C)c1=O
Ki [1]: > 1000 nM
Ki [2]: > 1000 nM
IC50 [3]: 264 nM
inhibition (INH) [4]: 9%
Ki [5]: > 1000 nM
Ki [6]: > 1000 nM
IC50 [7]: > 100000 nM

Cn1c(=O)c2c(nc3n2CCCN3Cc2ccccc2F)n(C)c1=O
Ki [1]: > 1000 nM
Ki [2]: 1780 nM
IC50 [3]: 583 nM
inhibition (INH) [4]: -1%
Ki [5]: > 1000 nM
Ki [6]: 1210 nM
IC50 [7]: > 1000 nM

Cn1c(=O)c2c(nc3n2CCCN3Cc2cc(C(F)(F)F)ccc2Cl)n(C)c1=O
Ki [1]: > 1000 nM
Ki [2]: 931 nM
IC50 [3]: 1070 nM
Ki [5]: > 1000 nM
Ki [6]: > 1000 nM

Cn1c(=O)c2c(nc3n2CCCN3Cc2cccc(Br)c2)n(C)c1=O
Ki [1]: > 1000 nM
Ki [2]: 965 nM
IC50 [3]: 396 nM
inhibition (INH) [4]: -1%
Ki [5]: > 1000 nM
Ki [6]: 1700 nM
IC50 [7]: > 1000 nM
